# Test results taken from ChEMBL document CHEMBL1926540, “Conformationally restricted analogs of the direct thrombin inhibitor FM 19” (Bioorg Med Chem, 2011).
# Target: Prothrombin (Homo sapiens, UniProt P00734)
# Test: Inhibition of human alpha-thrombin using sarcosine-Pro-Arg-p-nitroanilide as substrate preincubated for 5 mins before substrate addition measured after 10 mins by spectrophotometry
# How it was run: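 Human α-thrombin (>95% pure, 5070 U/mg) kept on ice in assay buffer (10 mM Tris, 150 mM NaCl, pH 7.6). Enzyme preincubated with peptide 5 min at 37 °C, then chromogenic substrate added. Final concentrations: 2 nM enzyme, 200 substrate. Nine peptide concentrations, each in triplicate.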
row,Compound,IC50 [µM]
1,Cc1ccc(C[C@H](NC(=O)[C@@H](C)NC(=O)[C@@H]2CCCN2C(=O)[C@@H]2C[C@@H]3CCCC[C@@H]3N2C(=O)[C@H]2CC[C@@H](N=C(N)N)CC2)C(N)=O)cc1,19.5
2,H-RPPGF-OH,601
3,Cc1ccc(C[C@H](NC(=O)[C@@H](C)NC(=O)[C@@H]2CCCN2C(=O)[C@@H]2C[C@@H]3CCCC[C@@H]3N2C(=O)Cc2cccc(C(=N)N)c2)C(N)=O)cc1,26.2
4,Cc1ccc(C[C@H](NC(=O)[C@@H](C)NC(=O)[C@@H]2CCCN2C(=O)[C@@H]2C[C@@H]3CCCC[C@@H]3N2C(=O)[C@@H](C)CCCN=C(N)N)C(N)=O)cc1,9.8
5,Cc1ccc(C[C@H](NC(=O)[C@@H](C)NC(=O)[C@@H]2CCCN2C(=O)[C@@H]2C[C@@H]3CCCC[C@@H]3N2C(=O)[C@@H](N)CCCN=C(N)N)C(N)=O)cc1,73
6,Cc1ccc(C[C@H](NC(=O)[C@@H](C)NC(=O)[C@@H]2CCCN2C(=O)[C@@H]2C[C@@H]3CCCC[C@@H]3N2C(=O)[C@H](C)CCCN=C(N)N)C(N)=O)cc1,98

# Stronger by IC50, values ahead:
row,IC50 [µM],Compound
1,4.4,Cc1ccc(C[C@H](NC(=O)[C@@H](C)NC(=O)[C@@H]2CCCN2C(=O)[C@@H]2C[C@@H]3CCCC[C@@H]3N2C(=O)[C@H](N)CCCN=C(N)N)C(N)=O)cc1
2,2.5,Cc1ccc(C[C@H](NC(=O)[C@@H](C)NC(=O)[C@@H]2CCCN2C(=O)[C@@H]2C[C@@H]3CCCC[C@@H]3N2C(=O)[C@H]2CC[C@H](N=C(N)N)CC2)C(N)=O)cc1
3,1.03,Cc1ccc(C[C@H](NC(=O)[C@@H](C)NC(=O)[C@@H]2CCCN2C(=O)[C@@H]2C[C@@H]3CCCC[C@@H]3N2C(=O)c2cccc(C(=N)N)c2)C(N)=O)cc1
4,0.57,Cc1ccc(C[C@H](NC(=O)[C@@H](C)NC(=O)[C@@H]2CCCN2C(=O)[C@@H]2C[C@@H]3CCCC[C@@H]3N2C(=O)c2ccc(NC(=N)N)cc2)C(N)=O)cc1
5,0.51,Cc1ccc(C[C@H](NC(=O)[C@@H](C)NC(=O)[C@@H]2CCCN2C(=O)[C@@H]2C[C@@H]3CCCC[C@@H]3N2C(=O)c2ccc(C(=N)N)cc2)C(N)=O)cc1
6,0.45,Cc1ccc(C[C@H](NC(=O)[C@@H](C)NC(=O)[C@@H]2CCCN2C(=O)[C@@H]2C[C@@H]3CCCC[C@@H]3N2C(=O)Cc2ccc(C(=N)N)cc2)C(N)=O)cc1
